Results as given in ChEMBL document CHEMBL2346587, “Design, synthesis, and evaluation of a water-soluble antofine analogue with high antiproliferative and antitumor activity” (Bioorg Med Chem, 2013).
Converted amounts (≈) assume the structure as drawn.

Legend:
[1] = tested on: SK-HEP1; test: Cytotoxicity against human SKHEP1 cells after 72 hrs by SRB assay; assay type: functional, cell-based; conditions: SK-HEP1, 72 h
Summary of the method: (§1)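 SRB growth assay: 5 × 10^3 cells/well exposed to a concentration series for 72 h; fixed in 10% TCA 30 min at 4 °C, stained with 0.4% SRB in 1% acetic acid 30 min, dye dissolved in 10 mM Tris pH 10.0, absorbance at 515 nm. Viability relative to vehicle control; IC50 by non-linear regression; at least three experiments. A549-Pa is a paclitaxel-resistant A549 subline.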

[2] = tested on: SNU-638; test: Cytotoxicity against human SNU638 cells after 72 hrs by SRB assay; assay type: functional, cell-based; conditions: SNU-638, 72 h; summary of the method: as §1
[3] = tested on: HCT-15; test: Cytotoxicity against human HCT15 cells after 72 hrs by SRB assay; assay type: functional, cell-based; conditions: HCT-15, 72 h; summary of the method: as §1
[4] = tested on: A549; test: Cytotoxicity against human paclitaxel-resistant A549 cells after 72 hrs by SRB assay; assay type: functional, cell-based; conditions: A549, 72 h; summary of the method: as §1
[5] = tested on: A549; test: Cytotoxicity against human A549 cells after 72 hrs by SRB assay; assay type: functional, cell-based; conditions: A549, 72 h; summary of the method: as §1
[6] = tested on: HCT-116; test: Cytotoxicity against human HCT116 cells after 72 hrs by SRB assay; assay type: functional, cell-based; conditions: HCT-116, 72 h; summary of the method: as §1
[7] = Thermodynamic solubility of the compound in 1:1 mixture of phosphate buffer:ethanol; assay type: physicochemical
[8] = Thermodynamic solubility of the compound in phosphate buffer at pH 7.4; assay type: physicochemical; conditions: read-out: Therm_solubility
[9] = biological target: ATP-dependent translocase ABCB1 (Homo sapiens, UniProt P08183); test: Inhibition of P-gp activity in human paclitaxel-resistant A549 cells assessed as rhodamine 123 accumulation at 10 nM after 72 hrs by FACS analysis (reference value: 14.4 %); assay type: cell-based; set-up: scale not given: the % may be the effect or the level left; conditions: a549, 72 h, 0.01 µM
Summary of the method: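 Paclitaxel-resistant A549-Pa cells seeded at 1 × 10^5 cells/dish, pretreated with compound for 72 h, then loaded with rhodamine-123 in culture medium at 37 °C, 5% CO2, in the dark for 90 min. Cells were trypsinized, washed twice in ice-cold PBS, and analysed immediately by flow cytometry (488 nm laser; green fluorescence through a 530 nm band-pass filter).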

Chain of ATP-dependent translocase ABCB1 (P08183 whole entry): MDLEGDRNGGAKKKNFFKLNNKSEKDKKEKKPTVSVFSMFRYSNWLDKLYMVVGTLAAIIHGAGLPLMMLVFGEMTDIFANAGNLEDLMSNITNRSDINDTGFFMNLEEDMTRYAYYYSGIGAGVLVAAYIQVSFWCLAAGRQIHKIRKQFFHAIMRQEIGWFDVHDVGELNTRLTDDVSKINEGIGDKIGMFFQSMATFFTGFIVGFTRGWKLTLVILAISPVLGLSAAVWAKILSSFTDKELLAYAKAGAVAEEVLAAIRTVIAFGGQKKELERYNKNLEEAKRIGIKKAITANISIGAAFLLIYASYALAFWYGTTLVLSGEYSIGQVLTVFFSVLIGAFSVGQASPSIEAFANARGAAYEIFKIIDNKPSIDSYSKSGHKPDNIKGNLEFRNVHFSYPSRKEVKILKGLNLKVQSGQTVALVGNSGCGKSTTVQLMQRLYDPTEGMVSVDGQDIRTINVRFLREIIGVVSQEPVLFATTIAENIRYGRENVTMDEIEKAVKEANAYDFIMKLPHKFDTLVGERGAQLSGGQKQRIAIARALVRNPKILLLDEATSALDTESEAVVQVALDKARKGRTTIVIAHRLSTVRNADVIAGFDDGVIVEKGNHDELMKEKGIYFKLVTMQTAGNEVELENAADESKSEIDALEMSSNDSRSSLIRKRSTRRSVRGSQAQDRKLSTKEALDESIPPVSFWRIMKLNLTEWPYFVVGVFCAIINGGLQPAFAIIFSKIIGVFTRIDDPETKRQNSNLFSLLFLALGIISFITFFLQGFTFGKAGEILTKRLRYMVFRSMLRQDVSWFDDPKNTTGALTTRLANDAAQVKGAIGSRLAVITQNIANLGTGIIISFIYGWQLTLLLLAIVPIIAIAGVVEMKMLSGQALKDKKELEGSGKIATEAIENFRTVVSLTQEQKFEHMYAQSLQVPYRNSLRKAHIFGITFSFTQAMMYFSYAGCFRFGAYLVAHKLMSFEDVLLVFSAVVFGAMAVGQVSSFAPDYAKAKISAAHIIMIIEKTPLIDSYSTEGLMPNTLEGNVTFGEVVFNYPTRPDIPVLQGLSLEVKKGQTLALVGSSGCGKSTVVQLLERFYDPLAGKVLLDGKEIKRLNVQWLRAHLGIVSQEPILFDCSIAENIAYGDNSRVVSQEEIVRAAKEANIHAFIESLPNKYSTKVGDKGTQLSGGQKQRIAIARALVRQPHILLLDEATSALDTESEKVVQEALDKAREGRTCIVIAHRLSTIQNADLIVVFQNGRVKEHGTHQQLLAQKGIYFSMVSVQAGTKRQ

Row | Structure (SMILES) | IC50 [1] [nM] | IC50 [2] [nM] | IC50 [3] [nM] | IC50 [4] [nM] | IC50 [5] [nM] | IC50 [6] [nM] | solubility thermodynamic ([7]; 1:1 mixture of phosphate buffer:ethanol, read-out: Therm_solubility) [µg/mL] | solubility thermodynamic [8] [µg/mL] | Therm_solubility ([7]; buffer) [µg/mL] | Activity [9] [%]
1 | COc1ccc2c3c(c4cc(OC)c(OC)cc4c2c1)C[C@]1(CO)CCCN1C3 | 540 | 1490 | 1420 | 3660 | 2270 | 800 | – | – | – | –
2 | COc1ccc2c3c(c4cc(OC)c(OC)cc4c2c1)CC1(CO)CCCN1C3 (racemic) | 100 | 92 | 179 | 204 | 167 | 53 | 1390 (≈ 3540 µM) | 656 (≈ 1670 µM) | – | –
3 | COc1ccc2c3c(c4cc(OC)c(OC)cc4c2c1)CC1CCCN1C3 (racemic) [(+/-)-ANTOFINE] | 16 | 21 | 25 | 22 | 20 | 11 | – | – | – | –
4 | COc1ccc2c3c(c4cc(OC)c(OC)cc4c2c1)CC1(C(=O)O)CCCN1C3 (racemic) | > 1000 | > 1000 | > 1000 | > 1000 | > 1000 | > 1000 | – | – | – | –
5 | COC(=O)C12CCCN1Cc1c(c3cc(OC)c(OC)cc3c3cc(OC)ccc13)C2 (racemic) | > 1000 | > 1000 | > 1000 | > 1000 | > 1000 | > 1000 | – | – | – | –
6 | COc1ccc2c3c(c4cc(OC)c(OC)cc4c2c1)C[C@H]1CCCN1C3 [(-)-ANTOFINE] | 8 | 10 | 13 | 18 | 11 | 8 | – | < 1 | 47 | 37.9
